From ChEMBL document CHEMBL3244010, “Isolation, synthesis, and biological activity of five metabolites of danazol” (J Med Chem, 1977)
Calls of active or inactive are those of the source. The calls are words filed in the database; no cut-off is given here.

Tests used:
Rattus norvegicus [1] = test: Inhibition of pituitary gonadotropin activity in rat assessed as decrease of number of vaginal estrous days at 50 mg/kg, sc for 14 days; details: Pituitary gland
Rattus norvegicus [2] = test: Inhibition of pituitary gonadotropin activity in rat assessed as decrease of ventral prostate weight at 100 mg/kg, po for 14 days; format: functional, organism-based; set-up: dose 100 mg/kg; details: Pituitary gland
Procedure, shortened: (§1)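 Mature male rats were dosed orally at 100 mg/kg in ethanol-oil vehicle for 14 days. Ventral prostate, seminal vesicle and testicular weights were then compared against controls for significance.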

Rattus norvegicus [3] = test: Inhibition of pituitary gonadotropin activity in rat assessed as decrease of ovarian weight at 50 mg/kg, sc for 14 days; details: Pituitary gland
Rattus norvegicus [4] = test: Inhibition of pituitary gonadotropin activity in rat assessed as decrease of testicular weight at 100 mg/kg, po for 14 days; format: functional, organism-based; set-up: dose 100 mg/kg; details: Pituitary gland
Procedure, shortened: as §1

Homo sapiens [5] = test: Drug metabolism in human assessed as metabolite level treated with 800 mg, po of danazol in urine after 24 hrs by TLC analysis; format: ADME, organism-based; details: in vivo
Procedure, shortened: (§2)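 Urine was collected from one subject given 800 mg/day orally for 7 days. Metabolites were isolated from the urine, purified in separate chromatographic systems, and identified against synthetic reference material by UV spectra in methanol and by mass spectra.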

Rattus norvegicus [6] = test: Inhibition of pituitary gonadotropin activity in rat assessed as decrease of seminal vesicles weight at 100 mg/kg, po for 14 days; format: functional, organism-based; set-up: dose 100 mg/kg; details: Pituitary gland
Procedure, shortened: as §1

Rattus norvegicus [7] = test: Inhibition of pituitary gonadotropin activity in rat assessed as decrease of number of vaginal estrous days at 25 mg/kg, sc for 14 days; details: Pituitary gland
Rattus norvegicus [8] = test: Inhibition of pituitary gonadotropin activity in rat assessed as decrease of ovarian weight at 25 mg/kg, sc for 14 days; details: Pituitary gland
[9] = Drug metabolism in rhesus monkey assessed as metabolite level in urine treated with at 50 mg/kg, po bid of danazol after 24 hrs by TLC analysis; format: ADME, organism-based, Macaca mulatta; set-up: dose 50 mg/kg, route oral; details: in vivo
Homo sapiens [10] = test: Drug metabolism in human assessed as 6beta,17-dihydroxy-2alpha-(hydroxymethyl)-17alpha-pregn-4-en-20-yn-3-one level in urine at 800 mg, po after 24 hrs by TLC analysis; format: ADME, organism-based; details: in vivo
Procedure, shortened: as §2

Homo sapiens [11] = test: Drug metabolism in human assessed as 6beta,17-dihydroxy-2-(hydroxymethyl)-17alpha-pregna-1,4-dien-20-yn-3-one level in urine at 800 mg, po after 24 hrs by TLC analysis; format: ADME, organism-based; details: in vivo
Procedure, shortened: as §2

Homo sapiens [12] = test: Drug metabolism in human assessed as 17-hydroxy-2-(hydroxymethyl)-17alpha-pregna-1,4-dien-20-yn-3-one level in urine at 800 mg, po after 24 hrs by TLC analysis; format: ADME, organism-based; details: in vivo
Procedure, shortened: as §2

[13] = Drug metabolism in rhesus monkey assessed as 17-hydroxy-17alpha-pregn-4-en-20-yn-3-one level in urine at 50 mg/kg, po bid after 24 hrs by TLC analysis; format: ADME, organism-based, Macaca mulatta; set-up: dose 50 mg/kg, route oral; details: in vivo
Rattus norvegicus [14] = test: Inhibition of pituitary gonadotropin activity in rat assessed as decrease of number of vaginal estrous days at 20 mg/kg, sc for 14 days; details: Pituitary gland
Homo sapiens [15] = test: Drug metabolism in human assessed as 17-hydroxy-2alpha-(hydroxymethyl)-17apregn-4-en-20-yn-3-one level in urine at 800 mg, po after 24 hrs by TLC analysis; format: ADME, organism-based; details: in vivo
Procedure, shortened: as §2

Rattus norvegicus [16] = test: Inhibition of pituitary gonadotropin activity in rat assessed as decrease of ovarian weight at 20 mg/kg, sc for 14 days; details: Pituitary gland

Row | SMILES | inhibition (Rattus norvegicus [1]) | inhibition (Rattus norvegicus [2]) | inhibition (Rattus norvegicus [3]) | inhibition (Rattus norvegicus [4]) | Drug metabolism (Homo sapiens [5]) | inhibition (Rattus norvegicus [6]) | inhibition (Rattus norvegicus [7]) | inhibition (Rattus norvegicus [8]) | Drug metabolism [9] | Drug metabolism (Homo sapiens [10]) | Drug metabolism (Homo sapiens [11]) | Drug metabolism (Homo sapiens [12]) | Drug metabolism [13] | inhibition (Rattus norvegicus [14]) | Drug metabolism (Homo sapiens [15]) | inhibition (Rattus norvegicus [16])
1 | C#C[C@]1(O)CC[C@H]2[C@@H]3CCC4=CC(=O)[C@H](CO)C[C@]4(C)[C@H]3CC[C@@]21C | inactive | inactive | inactive | inactive | metabolite_detected | inactive | – | – | – | – | – | – | – | – | – | –
2 | C#C[C@]1(O)CC[C@H]2[C@@H]3CCC4=CC(=O)CC[C@]4(C)[C@H]3CC[C@@]21C [ETHISTERONE] | – | inactive | – | inactive | – | inactive | inactive | inactive | metabolite_detected | – | – | – | – | – | – | –
3 | C#C[C@]1(O)CC[C@H]2[C@@H]3C[C@@H](O)C4=CC(=O)[C@H](CO)C[C@]4(C)[C@H]3CC[C@@]21C | inactive | inactive | inactive | inactive | metabolite_detected | inactive | – | – | – | – | – | – | – | – | – | –
4 | C#C[C@]1(O)CC[C@H]2[C@@H]3CCC4=CC(=O)C(CO)=C[C@]4(C)[C@H]3CC[C@@]21C | – | inactive | – | inactive | metabolite_detected | inactive | inactive | inactive | – | – | – | – | – | – | – | –
5 | C#C[C@]1(O)CC[C@H]2[C@@H]3C[C@@H](O)C4=CC(=O)C(CO)=C[C@]4(C)[C@H]3CC[C@@]21C | inactive | inactive | inactive | inactive | metabolite_detected | inactive | – | – | – | – | – | – | – | – | – | –
6 | C#C[C@]1(O)CC[C@H]2[C@@H]3CCC4=Cc5oncc5C[C@]4(C)[C@H]3CC[C@@]21C [DANAZOL] | – | Active | – | Active | – | Active | – | – | – | metabolite_detected | metabolite_detected | metabolite_detected | metabolite_detected | Active | metabolite_detected | Active
